According to publication PMC6931074 (Journal of Pharmaceutical Analysis, 2018):
Like-named read-outs stand apart in the source and are kept apart here.

Experiments:
[1] = cited from earlier work
[2] = Influence of irradiation; type: physicochemical; settings: solution under indirect daylight at room temperature, after 15 min
Summary of the method: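 A 150 μg/mL test compound solution was exposed to daylight at 25 °C, alongside a light-shielded control. Content was measured by C18 RP-HPLC using acetonitrile–phosphate buffer (35:65, pH 6.5) at 1 mL/min, 30 °C, with UV detection at 396 nm.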

[3] = type: physicochemical
Summary of the method: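 Test compound stock (0.75 mg/mL in N,N-dimethylformamide) was diluted to 150 μg/mL in phosphate buffers (pH 1.85–10.97, set at 25 °C). Solutions in glass tubes were held in a thermostat bath at 25, 37, 60, 80 or 100 °C. Aliquots were taken at 0–24 h, ice-quenched, diluted tenfold in methanol, filtered (0.22 µm) and run by C18 RP-HPLC (UV 396 nm). Half-life = ln2/k; activation parameters came from Arrhenius relationship.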

[4] = Influence of oxidation; type: physicochemical; settings: H2O2 3%, 10% and 30%
Summary of the method: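 Test compound solutions (150 μg/mL) containing 3%, 10% or 30% H₂O₂ were incubated at 25 °C. Samples taken at 0, 2, 5, 10, 20 and 30 min were ice-quenched, diluted tenfold with methanol, filtered (0.22 µm) and quantified by isocratic C18 RP-HPLC (UV 396 nm). Rate constants were derived from plots of ln(Ct/C0) against time.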

## CC(/C=C1\SC(=S)N(CC(=O)O)C1=O)=C\c1ccccc1 [epalrestat, 5-[(1Z,2E)− 2-methyl-3-phenylpropenylidene]-4-oxo-2-thioxo-3-thiazolidie acetic acid]
[1]
  behaviour of epalrestat powder on exposure to light: gradually fades in color and decomposes on exposure to light
[2]
  content of epalrestat relative to that protected from light: a third
[3]; 25 °C, pH 1.85 to 10.97
  pH of maximum stability: ~10.97
[3]; aqueous phosphate buffer, pH 1.85, half-time (t1/2), pH 1.85, 25 °C
  half-life at 150 μg/mL: 43.3 h
[3]; aqueous phosphate buffer, pH 1.85, half-time (t1/2), pH 1.85, 37 °C
  half-life at 150 μg/mL: 33.6 h
[3]; aqueous phosphate buffer, pH 1.85, half-time (t1/2), pH 1.85, 60 °C
  half-life at 150 μg/mL: 29.6 h
[3]; aqueous phosphate buffer, pH 1.85, half-time (t1/2), pH 1.85, 80 °C
  half-life at 150 μg/mL: 24.6 h
[3]; aqueous phosphate buffer, pH 1.85, half-time (t1/2), pH 1.85, 100 °C
  half-life at 150 μg/mL: 10.6 h
[3]; aqueous phosphate buffer, pH 3.13, half-time (t1/2), pH 3.13, 25 °C
  half-life at 150 μg/mL: 43.6 h
[3]; aqueous phosphate buffer, pH 3.13, half-time (t1/2), pH 3.13, 37 °C
  half-life at 150 μg/mL: 35.7 h
[3]; aqueous phosphate buffer, pH 3.13, half-time (t1/2), pH 3.13, 60 °C
  half-life at 150 μg/mL: 33.6 h
[3]; aqueous phosphate buffer, pH 3.13, half-time (t1/2), pH 3.13, 80 °C
  half-life at 150 μg/mL: 23.3 h
[3]; aqueous phosphate buffer, pH 3.13, half-time (t1/2), pH 3.13, 100 °C
  half-life at 150 μg/mL: 11.1 h
[3]; aqueous phosphate buffer, pH 5, half-time (t1/2), pH 5.00, 25 °C
  half-life at 150 μg/mL: 116 h
[3]; aqueous phosphate buffer, pH 5, half-time (t1/2), pH 5.00, 37 °C
  half-life at 150 μg/mL: 60.3 h
[3]; aqueous phosphate buffer, pH 5, half-time (t1/2), pH 5.00, 60 °C
  half-life at 150 μg/mL: 36.3 h
[3]; aqueous phosphate buffer, pH 5, half-time (t1/2), pH 5.00, 80 °C
  half-life at 150 μg/mL: 22.9 h
[3]; aqueous phosphate buffer, pH 5, half-time (t1/2), pH 5.00, 100 °C
  half-life at 150 μg/mL: 9.67 h
[3]; pH 1.85
  △H^‡ (enthalpy of activation): 2.806 kcal/mol
  △S^‡ (entropy of activation): −647.95 J/K/mol
[3]; pH 1.85, 25 °C
  Rate constant (k): 0.0160 h⁻¹
[3]; pH 1.85, 37 °C
  Rate constant (k): 0.0206 h⁻¹
[3]; pH 1.85, 60 °C
  Rate constant (k): 0.0234 h⁻¹
[3]; pH 1.85, 80 °C
  Rate constant (k): 0.0282 h⁻¹
[3]; pH 1.85, 100 °C
  Rate constant (k): 0.0655 h⁻¹
[3]; pH 1.85, Arrhenius plot 25–100 °C
  Ea (activation energy): 3.468 kcal/mol
[3]; pH 3.13
  △H^‡ (enthalpy of activation): 2.885 kcal/mol
  △S^‡ (entropy of activation): −646.94 J/K/mol
[3]; pH 3.13, 25 °C
  Rate constant (k): 0.0159 h⁻¹
[3]; pH 3.13, 37 °C
  Rate constant (k): 0.0194 h⁻¹
[3]; pH 3.13, 60 °C
  Rate constant (k): 0.0206 h⁻¹
[3]; pH 3.13, 80 °C
  Rate constant (k): 0.0297 h⁻¹
[3]; pH 3.13, 100 °C
  Rate constant (k): 0.0627 h⁻¹
[3]; pH 3.13, Arrhenius plot 25–100 °C
  Ea (activation energy): 3.549 kcal/mol
[3]; pH 5.00
  △H^‡ (enthalpy of activation): 6.03 kcal/mol
  △S^‡ (entropy of activation): −607.24 J/K/mol
[3]; pH 5.00, 25 °C
  Rate constant (k): 0.0060 h⁻¹
[3]; pH 5.00, 37 °C
  Rate constant (k): 0.0115 h⁻¹
[3]; pH 5.00, 60 °C
  Rate constant (k): 0.0191 h⁻¹
[3]; pH 5.00, 80 °C
  Rate constant (k): 0.0302 h⁻¹
[3]; pH 5.00, 100 °C
  Rate constant (k): 0.0717 h⁻¹
[3]; pH 5.00, Arrhenius plot 25–100 °C
  Ea (activation energy): 6.692 kcal/mol
[3]; pH 7.10
  △H^‡ (enthalpy of activation): 6.217 kcal/mol
  △S^‡ (entropy of activation): −604.87 J/K/mol
[3]; pH 7.10, 25 °C
  Rate constant (k): 0.0043 h⁻¹
[3]; pH 7.10, 37 °C
  Rate constant (k): 0.0153 h⁻¹
[3]; pH 7.10, 60 °C
  Rate constant (k): 0.0195 h⁻¹
[3]; pH 7.10, 80 °C
  Rate constant (k): 0.0280 h⁻¹
[3]; pH 7.10, 100 °C
  Rate constant (k): 0.0695 h⁻¹
[3]; pH 7.10, Arrhenius plot 25–100 °C
  Ea (activation energy): 6.879 kcal/mol
[3]; pH 9.08
  △H^‡ (enthalpy of activation): 7.012 kcal/mol
  △S^‡ (entropy of activation): −594.83 J/K/mol
[3]; pH 9.08, 25 °C
  Rate constant (k): 0.0033 h⁻¹
[3]; pH 9.08, 37 °C
  Rate constant (k): 0.0122 h⁻¹
[3]; pH 9.08, 60 °C
  Rate constant (k): 0.0194 h⁻¹
[3]; pH 9.08, 80 °C
  Rate constant (k): 0.0264 h⁻¹
[3]; pH 9.08, 100 °C
  Rate constant (k): 0.0690 h⁻¹
[3]; pH 9.08, Arrhenius plot 25–100 °C
  Ea (activation energy): 7.674 kcal/mol
[3]; pH 10.97
  △H^‡ (enthalpy of activation): 10.38 kcal/mol
  △S^‡ (entropy of activation): −552.37 J/K/mol
[3]; pH 10.97, 25 °C
  Rate constant (k): 0.0016 h⁻¹
  shelf-life (t0.9): 65.88
[3]; pH 10.97, 37 °C
  Rate constant (k): 0.0036 h⁻¹
  shelf-life (t0.9): 29.28
[3]; pH 10.97, 60 °C
  Rate constant (k): 0.0140 h⁻¹
  shelf-life (t0.9): 7.53
[3]; pH 10.97, 80 °C
  Rate constant (k): 0.0267 h⁻¹
  shelf-life (t0.9): 3.95
[3]; pH 10.97, 100 °C
  Rate constant (k): 0.0724 h⁻¹
  shelf-life (t0.9): 1.46
[3]; pH 10.97, Arrhenius plot 25–100 °C
  Ea (activation energy): 11.04 kcal/mol
[3]; phosphate buffer, pH 7.1, half-time (t1/2), pH 7.10, 25 °C
  half-life at 150 μg/mL: 161 h
[3]; phosphate buffer, pH 7.1, half-time (t1/2), pH 7.10, 37 °C
  half-life at 150 μg/mL: 45.3 h
[3]; phosphate buffer, pH 7.1, half-time (t1/2), pH 7.10, 60 °C
  half-life at 150 μg/mL: 35.5 h
[3]; phosphate buffer, pH 7.1, half-time (t1/2), pH 7.10, 80 °C
  half-life at 150 μg/mL: 24.8 h
[3]; phosphate buffer, pH 7.1, half-time (t1/2), pH 7.10, 100 °C
  half-life at 150 μg/mL: 9.97 h
[3]; phosphate buffer, pH 9.08, half-time (t1/2), pH 9.08, 25 °C
  half-life at 150 μg/mL: 210 h
[3]; phosphate buffer, pH 9.08, half-time (t1/2), pH 9.08, 37 °C
  half-life at 150 μg/mL: 56.8 h
[3]; phosphate buffer, pH 9.08, half-time (t1/2), pH 9.08, 60 °C
  half-life at 150 μg/mL: 35.7 h
[3]; phosphate buffer, pH 9.08, half-time (t1/2), pH 9.08, 80 °C
  half-life at 150 μg/mL: 26.2 h
[3]; phosphate buffer, pH 9.08, half-time (t1/2), pH 9.08, 100 °C
  half-life at 150 μg/mL: 10 h
[3]; phosphate buffer, pH 10.97, half-time (t1/2), pH 10.97, 25 °C
  half-life at 150 μg/mL: 433 h
[3]; phosphate buffer, pH 10.97, half-time (t1/2), pH 10.97, 37 °C
  half-life at 150 μg/mL: 192 h
[3]; phosphate buffer, pH 10.97, half-time (t1/2), pH 10.97, 60 °C
  half-life at 150 μg/mL: 49.5 h
[3]; phosphate buffer, pH 10.97, half-time (t1/2), pH 10.97, 80 °C
  half-life at 150 μg/mL: 26 h
[3]; phosphate buffer, pH 10.97, half-time (t1/2), pH 10.97, 100 °C
  half-life at 150 μg/mL: 9.57 h
[3]; plot of ln(Ct/C0) against time, all degradation conditions
  reaction order of degradation: first-order
[4]
  stability under oxidation conditions: extremely unstable
